Measurements: ChEMBL document CHEMBL1122785, “Synthesis and evaluation of a series of 2'-O-acyl derivatives of 9-beta-D-arabinofuranosyladenine as antiherpes agents” (J Med Chem, 1984)
Converted amounts (≈) assume the structure as drawn.

What was measured:
[1] = Compound was evaluated for the octanol/water partition coefficient at 37 degree Celsius at 10.5 hour; assay type: physicochemical
Summary of the method: (§1)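 Dilute aqueous solutions were equilibrated with 1-octanol at 37 °C. At each sampling interval the tubes were centrifuged. Aliquots of the octanol layer, then of the water layer, were diluted into methanol and stored at -20 °C for analysis.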

[2] = system: Human alphaherpesvirus 1; experiment: In vitro activity against herpes simplex virus type 1(strain 377) and the minimum inhibitory concentration was determined; assay type: functional
[3] = Solubility of 150 mg compound in aqueous buffer at pH 7.3 and 37 degree Celsius after 4.0 hr; assay type: physicochemical; details: read-out: Concentration
Summary of the method: (§2)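 Crystalline compound (stated amount) was agitated in 1 mL phosphate-buffered saline (NaH2PO4/NaCl, pH 7.3) at 37 °C. At each time point samples were centrifuged 5 min at 14000 rpm. Supernatant was diluted in mobile phase and quantified by HPLC against standards. Concentrations were corrected for prodrug decomposition.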

[4] = Compound was evaluated for the octanol/water partition coefficient at 37 degree Celsius at 4.5 hour; assay type: physicochemical; summary of the method: as §1
[5] = Compound was evaluated for the octanol/water partition coefficient at 37 degree Celsius at 1.0hr; assay type: physicochemical; details: 1 h; summary of the method: as §1
[6] = system: Human alphaherpesvirus 1; experiment: virus rating as the measure of the activity against herpes simplex virus type 1(strain 377); assay type: functional
[7] = Solubility of 150 mg compound in aqueous buffer at pH 7.3 and 37 degree Celsius after 8.0 hr; assay type: physicochemical; details: read-out: Concentration; summary of the method: as §2
[8] = Compound was evaluated for the octanol/water partition coefficient at 37 degree Celsius at 24.5 hour; assay type: physicochemical; summary of the method: as §1
[9] = Compound was evaluated for the octanol/water partition coefficient at 37 degree Celsius at 3.0 hr; assay type: physicochemical; summary of the method: as §1
[10] = system: Human alphaherpesvirus 1; experiment: Compound was evaluated for its activity against herpes simplex virus type 1(strain 377) and the minimum inhibitory concentration was determined; assay type: functional
[11] = Solubility of 10 mg compound in aqueous buffer at pH 7.3 and 37 degree Centigrade after 8.0 hr; assay type: physicochemical; details: read-out: Concentration; summary of the method: as §2
[12] = Solubility of 10 mg compound in aqueous buffer at pH 7.3 and 37 degree Celsius after 4.0 hr; assay type: physicochemical; details: read-out: Concentration; summary of the method: as §2
[13] = Solubility of 10 mg compound in aqueous buffer at pH 7.3 and 37 degree Celsius after 13.5 hr; assay type: physicochemical; details: read-out: Concentration; summary of the method: as §2
[14] = Solubility of 20 mg compound in aqueous buffer at pH 7.3 and 37 degree Centigrade after 8.0 hr; assay type: physicochemical; details: read-out: Concentration; summary of the method: as §2
[15] = Solubility of 20 mg compound in aqueous buffer at pH 7.3 and 37 degree Celsius after 13.5 hr; assay type: physicochemical; details: read-out: Concentration; summary of the method: as §2
[16] = Solubility of 20 mg compound in aqueous buffer at pH 7.3 and 37 degree Celsius after 4.0 hr; assay type: physicochemical; details: read-out: Concentration; summary of the method: as §2

Structure (SMILES)	Partition coefficient [1]	MIC50 [2] [µg/mL]	solubility at 4 h [3] [mg/mL]	Partition coefficient [4]	Partition coefficient [5]	VR [6]	solubility at 8 h [7] [mg/mL]	Partition coefficient [8]	Partition coefficient [9]	MIC50 [10] [µg/mL]	solubility at 8 h [11] [mg/mL]	solubility at 4 h [12] [mg/mL]	solubility at 13.5 h [13] [mg/mL]	solubility at 8 h [14] [mg/mL]	solubility at 13.5 h [15] [mg/mL]	solubility at 4 h [16] [mg/mL]
CC(=O)O[C@H]1C(n2cnc3c(N)ncnc32)O[C@H](CO)[C@@H]1O (some centres undefined)	0.127	26.2 (≈ 0.0847 mM)	93.6 (≈ 303 mM)	0.118	0.149	2.3	93.6 (≈ 303 mM)	0.122	0.134							
Nc1ncnc2c1ncn2[C@@H]1O[C@H](CO)[C@@H](O)[C@@H]1O [VIDARABINE]						2				9.5 (≈ 0.0355 mM)						
CCCC(=O)O[C@H]1C(n2cnc3c(N)ncnc32)O[C@H](CO)[C@@H]1O (some centres undefined)		71.9 (≈ 0.213 mM)		0.969		1.5		0.975	0.911		3.54 (≈ 10.5 mM)	3.38 (≈ 10 mM)	3.31 (≈ 9.81 mM)			
CCC(=O)O[C@H]1C(n2cnc3c(N)ncnc32)O[C@H](CO)[C@@H]1O (some centres undefined)	0.335	29.3 (≈ 0.0906 mM)		0.318	0.336	1.9		0.329	0.359					11 (≈ 34 mM)	13 (≈ 40.2 mM)	11.1 (≈ 34.3 mM)
CCCCC(=O)O[C@H]1C(n2cnc3c(N)ncnc32)O[C@H](CO)[C@@H]1O (some centres undefined)	3	56.8 (≈ 0.162 mM)		2.2	2.5	2.6		2.8	2.5					10.8 (≈ 30.7 mM)	11 (≈ 31.3 mM)	9.28 (≈ 26.4 mM)
